The results in this text go back to ChEMBL document CHEMBL2034874, “5-acetyl-2-arylbenzimidazoles as antiviral agents. Part 4” (Eur J Med Chem, 2012).

The IC50 is the concentration at which inhibition is half-maximal. For orientation: EC50 means the concentration needed to bring the measured effect to its halfway point. As a reminder, the CC50 is the concentration giving 50% cytotoxicity.

Bounds are passed on as bounds.

Data set [1] in a line: Inhibition of HCV NS5B polymerase. Set-up: species or system Hepacivirus hominis.
Another data set concerns Coxsackievirus B2. The data set is described as follows: Antiviral activity against Coxsackie virus type B2. The class given is functional, organism-based. To be noted: Enterovirus B.
A further data set has as its system Yellow fever virus. The data set is described as follows: Antiviral activity against Yellow fever virus 17D infected in BHK21 cells assessed as inhibition of virus-induced cytopathogenicity after 3 to 4 days by MTT assay. In kind it is functional, cell-based. The settings on record: BHK-21.
Data set [2] has as its system Human immunodeficiency virus 1. The data set is described as follows: Antiviral activity against HIV1 3B infected in human MT4 cells assessed as inhibition of virus-induced cytopathogenicity after 4 days by MTT assay. In kind it is functional, organism-based. To be noted: Human immunodeficiency virus 1, 3B, MT4, 96 h. In a few lines:
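MT-4 cells (1×10^4/well) in RPMI with serial compound dilutions, infected with HIV-1 IIIB at 100 CCID50 (m.o.i. 0.01). Viability measured by MTT after 4 days at 37 °C. EC50 for 50% protection from cytopathogenicity obtained by linear regression against untreated controls.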

Data set [3] can be described thus: Antiviral activity against Human respiratory syncytial virus A2 ATCC VR-1540 infected in african green monkey Vero-76 cells assessed as reduction in viral plaque after 5 days by crystal violet staining. In kind it is functional, cell-based. To be noted: ATCC VR-1540, Vero 76, 120 h. In a few lines:
(§1)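 Vero-76 monolayers (2×10^5 cells/well) infected for 2 h at 50–100 PFU/well. Unadsorbed virus removed. D-MEM with 1% inactivated FBS, 0.75% methylcellulose and serial compound dilutions added. Incubation at 37 °C for 3 days (CVB-5, HSV-1) or 5 days (RSV). Fixed and stained with 50% ethanol/0.8% crystal violet, then plaques counted. EC50 by linear regression versus untreated controls.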

For data set [4], the system named is Vesicular stomatitis Indiana virus. Kind of data set: Antiviral activity against Vesicular stomatitis virus indiana ATCC VR-1540 infected in african green monkey Vero-76 cells assessed as reduction in viral plaque after 2 days by crystal violet staining. In kind it is functional, organism-based. To be noted: ATCC VR-1540, Vero 76, 48 h.
Data set [5] in a line: Cytotoxicity against BHK21 cells by MTT assay. In kind it is cell-based, Mesocricetus auratus. To be noted: hamster, BHK-21 cells. In a few lines: (§2)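 Mock-infected MDBK (6×10^5 cells/mL, MEM-E with 10% horse serum) or BHK (1×10^6 cells/mL, MEM-E with 10% FBS) cells incubated with serial compound dilutions at 37 °C and 5% CO2. Viability measured by MTT after 48–96 h. CC50 by linear regression against untreated controls.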
On the technique in general: Tetrazolium dyes change colour on reduction, which living cells bring about.

Data set [6] is described as follows: Cytotoxicity against human MT4 cells after 96 hrs by MTT assay. In kind it is cell-based. In a few lines: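 Exponentially growing MT-4 cells seeded at 1×10^5 cells/mL in RPMI-1640 with 10% FBS and incubated with serial compound dilutions at 37 °C and 5% CO2. Viability measured by MTT after 96 h. CC50 by linear regression against untreated controls.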
A short description of data set [7]: Antiviral activity against BVDV1 NADL ATCC VR-534 infected in MDBK cells assessed as inhibition of virus-induced cytopathogenicity after 3 to 4 days by MTT assay. In kind it is functional, cell-based, Bovine viral diarrhea virus 1-NADL. The settings on record: Bovine viral diarrhea virus isolates and strains, ATCC VR-534, MDBK. In a few lines:
(§3)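 BHK (5×10^4/well) or MDBK (3×10^4/well) cells grown to confluent monolayers overnight, infected at m.o.i. 0.01 in maintenance MEM-Earl with 0.5% inactivated FBS. Serially diluted compounds added after 1 h. Viability read by MTT after 3–4 days at 37 °C. Values are expressed as % of untreated controls, and EC50 is derived by linear regression. Duplicate samples.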
For orientation: Damage to the host cells serves as the signal in cytopathic effect assays.

The subject of a further data set is Human alphaherpesvirus 1. The data set is described as follows: Antiviral activity against Herpes simplex virus type 1 KOS ATCC VR-1493 infected in african green monkey Vero-76 cells assessed as reduction in viral plaque after 3 days by crystal violet staining. The class given is functional, organism-based. To be noted: Human alphaherpesvirus 1, KOS ATCC VR1493, Vero 76, 72 h. In a few lines: as §1

In a further data set the test system is Coxsackievirus B5. Kind of data set: Antiviral activity against Coxsackie virus type B5 Ohio-1 ATCC VR-29 infected in african green monkey Vero-76 cells assessed as reduction in viral plaque after 3 days by crystal violet staining. The class given is functional, organism-based. The settings on record: Enterovirus B, Ohio-1 ATCC VR-29, Vero 76, 72 h. In a few lines: as §1

Data set [8] relates to Mammalian orthoreovirus 1. Kind of data set: Antiviral activity against Reovirus 1 3651 ATCC VR-214 infected in BHK21 cells assessed as inhibition of virus-induced cytopathogenicity after 3 to 4 days by MTT assay. In kind it is functional, organism-based. The settings on record: Mammalian orthoreovirus 1, 3651 ATCC VR-214, BHK-21. In a few lines: as §3
Data set [9] in a line: Cytotoxicity against african green monkey Vero 76 cells after 48 to 96 hrs by MTT assay. The class given is cell-based. The settings on record: chlorocebus sabaeus.
The test system of the next data set is Poliovirus 1. Kind of data set: Antiviral activity against Polio virus type 1 strain sabin ATCC VR-1562 infected in african green monkey Vero-76 cells assessed as reduction in viral plaque after 2 days by crystal violet staining. To be noted: Enterovirus C, ATCC VR-1562, Vero 76, 48 h. The class given is functional, cell-based, Human poliovirus 1 strain Sabin.

The subject of the next data set is Vaccinia virus. The data set is described as follows: Antiviral activity against Vaccinia virus Elstree-Lister ATCC VR-1549 infected in african green monkey Vero-76 cells assessed as reduction in viral plaque after 3 days by crystal violet staining. In kind it is functional, organism-based. The settings on record: Orthopoxvirus vaccinia, Elstree-Lister ATCC VR-1549, Vero 76, 72 h.

A short description of data set [10]: Cytotoxicity against MDBK cells after 48 to 96 hrs by MTT assay. In kind it is cell-based, Bos taurus. The settings on record: cattle. In a few lines: as §2
A further data set relates to Hepatitis C virus. Kind of data set: Antiviral activity against Hepatitis C virus genotype 1b infected in human GS4.1 cells assessed as inhibition of viral replication after 72 hrs by ELISA. In kind it is functional, organism-based, Hepacivirus hominis. In a few lines: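 Huh-7 cells carrying the genotype 1b replicon (GS4.1) seeded at 7.5×10^3/well with two-fold serial dilutions, top 75 µM, for 72 h at 37 °C. Cells fixed in acetone–methanol. NS4A quantified by ELISA with anti-NS4A antibody A-236, peroxidase conjugate and o-phenylenediamine, read at 492 nm. EC50 from four-parameter sigmoidal fit. Replicon-free Huh-7 served as negative control.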
For orientation: In an ELISA, binding on a coated surface is turned into a signal by an enzyme label.

Data set [11] can be described thus: Cytotoxicity against human GS4.1 cells assessed as decrease in cell viability by Cell Titer glo assay. In kind it is cell-based.

As for `O=C(O)c1ccc2c(c1)nc(-c1ccoc1)n2C1CCCCC1`, in [1], 1.6 µM corresponded to half-maximal inhibition (IC50).
Take `CC(=O)c1ccc2[nH]c(-c3ccc(-c4ccc([N+](=O)[O-])cc4)cc3)nc2c1`: the values for the EC50 in the data set with Coxsackievirus B2 and in the data set on Yellow fever virus were 1 µM and 0.5 µM, respectively.
In data set [1], `O=C(O)c1ccc2c(c1)nc(-c1ccccn1)n2C1CCCCC1` yielded an IC50 of 4.3 µM.
In the data set with Coxsackievirus B2, `Nc1ccc(/C=C/c2nc3ccccc3[nH]2)cc1` had an EC50 of 7 µM.
Regarding `CC(=O)c1ccc2c(c1)nc(-c1ccc(C(F)(F)F)cc1)n2C1CCCCC1`, the EC50 in data set [2] was > 41 µM; in data set [3] it was 20 µM; in [4], > 35 µM; in data set [7], 23 µM; in the data set with Human alphaherpesvirus 1, > 35 µM; in the data set on Coxsackievirus B5 it was > 35 µM. For the same compound, the EC50 was > 33 µM in [8], > 33 µM in the data set with Yellow fever virus, > 35 µM with Poliovirus 1 and > 35 µM with Vaccinia virus. Further, the CC50 in data set [5] stood at 33 µM; in [9] it was 35 µM; in [10], 52 µM. Besides, the midpoint of cytotoxicity in data set [6], the CC50 at 96 h, lay at 41 µM.
Compound `Nc1ccc(/C=C/c2nc3cc(Cl)ccc3[nH]2)cc1` returned a 50% effective concentration (EC50) in the data set on Coxsackievirus B2 of 7 µM.
Regarding `COc1ccc(-c2nc3cc(/C(C)=N/O)ccc3[nH]2)c(OC)c1`, the EC50 in data set [2] is > 100 µM; in data set [3], > 100 µM; in [4], > 100 µM; in data set [7], 17 µM; in the data set on Human alphaherpesvirus 1, > 100 µM; with Coxsackievirus B5, 43 µM. Besides, the EC50 (in data set [8]; in the data set on Yellow fever virus; with Poliovirus 1; in the data set on Vaccinia virus) was > 100 µM in each case. Moreover, the cytotoxic concentration (CC50) in data set [5], in data set [9] and in data set [10] was > 100 µM throughout. Moreover, the CC50 at 96 h in data set [6] is ≥ 100 µM.
As for `COc1ccc(-c2nc3cc(/C(C)=N/NC(N)=S)ccc3[nH]2)c(OC)c1`, the EC50 with Hepatitis C virus was 1.11 µM; in data set [2] it was > 72 µM; in data set [3], > 100 µM; in [4], > 100 µM; in data set [7], 0.8 µM; in the data set on Human alphaherpesvirus 1, > 100 µM. Also, the EC50 in the data set with Coxsackievirus B5 is > 100 µM; in [8] it was > 28 µM; with Yellow fever virus, > 28 µM; in the data set on Poliovirus 1, > 100 µM. Besides, the CC50 in [11] is 11.3 µM; in [5], 28 µM; in [9], > 100 µM; in data set [10] it was > 100 µM. The same compound yielded a CC50 at 96 h in data set [6] of 72 µM.
Regarding `COc1ccc(-c2nc3cc(/C(C)=N/NC(N)=S)ccc3n2C2CCCCC2)c(OC)c1`, the EC50 was ≥ 17 µM in data set [2]; > 20 µM in data set [3]; > 20 µM in data set [4]; 4 µM in data set [7]; > 20 µM with Human alphaherpesvirus 1; > 20 µM with Coxsackievirus B5. For the same compound, the EC50 in data set [8] is > 17 µM; with Yellow fever virus, > 17 µM; in the data set with Poliovirus 1, > 20 µM; in the data set with Vaccinia virus, > 20 µM. Further, the figures for the CC50 in data set [5], in [9] and in [10] were 17 µM, 20 µM and > 100 µM, respectively. In data set [6], the CC50 at 96 h was found to be 17 µM.
